Sampled rows, rich in hits. Any-hit rate of the full collection: about 2.9%.
PGC1a acetyl inh: modulators of PGC1a acetylation. AID 651687. inhibition, % at 15.6 µM. U2OS PGC1a acetylation, AlphaScreen anti-acetyl-lysine; with virally co-expressed GCN5 acetyltransferase. actives 0.17% (n = 350,000);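 active = every replicate shows inhibition of at least 40%; inconclusive = mean inhibition at least 40% but some replicate below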;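 also: 0% = neutral control wells and 100% = positive control wells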
DENV2 CPE: DENV2-induced cell death inhibition; DENV2-infected cells, cytopathic effect rescue, plate reader; CPE inhibition, % at 9.99 µM; actives 1.7% (n = 350,000); AID 651640; in the data active = CPE inhibition above about 20%, passing the limit was not always enough; inconclusive = no clear call, values can overlap the other calls; tested in BHK-21 cells;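 also: 0% = median of neutral control wells and 100% = median of positive control wells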
Statin myotox sup: suppression of simvastatin myotoxicity. rescue of ATP level, % at 7.49 µM. C2C12 myotubes + simvastatin, ATP luminescence, 48 h; scaled: DMSO 0, geranylgeraniol control 100. actives 0.78% (n = 330,000);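 active = mean ATP rescue above about 67%, or every replicate alone reaching that limit, limit read from the data, passing the limit was not always enough; inconclusive = no clear call, values can overlap the other calls; inactive = mean under the limit and some replicate under it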;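 also: myotubes were challenged with 10 µM simvastatin during compound exposure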
S100A4 inh HTS: inhibitors of human S100A4 binding to myosin IIA peptide | AID 652163 | P26447 | S100A4/TAMRA-MyoIIA peptide fluorescence polarization | actives 0.14% (n = 360,000) | inhibition, % at 10.7 µM;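 active = mean inhibition of at least 70% across replicates, with every replicate also reaching that level; inconclusive = mean inhibition reaches 70% but some replicates fall short; inactive = mean inhibition below 70%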
Target sequence (P26447 whole entry, looked up): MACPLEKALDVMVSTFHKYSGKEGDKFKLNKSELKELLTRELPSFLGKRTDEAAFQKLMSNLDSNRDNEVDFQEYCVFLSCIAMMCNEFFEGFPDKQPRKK
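Material: S100A4 monomer protein / Buffer or medium: 50 mM HEPES pH 7.2, 10 mM CaCl2, 100 mM KCl / Times: 5 min incubation before reading / Benchmarks: neutral control DMSO, positive control TFP / Reagent: labelled myosin peptide probe, 5 nM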
SIRT5 block: inhibitors of human sirtuin-5 desuccinylase; Q9NXA8; Purified SirT5, succinyl-peptide AMC, trypsin-coupled fluorescence; inhibition, % at 15 µM; actives 1.1% (n = 330,000); AID 652115; in the data active = inhibition above about 15%; inconclusive = no clear call, values can overlap the other calls
Target sequence (Q9NXA8 whole entry, looked up): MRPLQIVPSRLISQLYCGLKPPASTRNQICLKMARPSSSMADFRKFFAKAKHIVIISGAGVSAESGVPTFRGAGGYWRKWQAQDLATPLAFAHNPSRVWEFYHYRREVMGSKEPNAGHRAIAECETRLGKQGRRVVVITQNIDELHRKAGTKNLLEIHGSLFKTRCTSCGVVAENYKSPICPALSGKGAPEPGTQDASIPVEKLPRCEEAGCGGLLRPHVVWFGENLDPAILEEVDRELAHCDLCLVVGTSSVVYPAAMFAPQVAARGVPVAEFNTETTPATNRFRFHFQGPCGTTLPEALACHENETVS
* = called active by the depositor; ! = a repeat was not active.

For O=C(NCCN1C(=O)S/C(=C\c2ccccc2Cl)C1=O)C1=COCCO1 the results were PGC1a acetyl inh 0.2, DENV2 CPE 12.6, Statin myotox sup 10.2, S100A4 inh HTS -4.1 and SIRT5 block -1.7.
Screening CO[C@@H]1CN(C)C(=O)c2ccc(NC(=O)c3cccc(F)c3)cc2OC[C@@H](C)NC[C@H]1C returned PGC1a acetyl inh 0.5, DENV2 CPE 30.7*, Statin myotox sup 3.2, S100A4 inh HTS 12.6 and SIRT5 block 4.5.
For COc1ccc(C(=O)C2CCCN(S(=O)(=O)C(C)C)C2)c(C)c1 (stereo unspecified) the results were PGC1a acetyl inh -4.5, DENV2 CPE -4.6, S100A4 inh HTS 7.6 and SIRT5 block 24.6*.
Screening CCOc1ccc(NC(=O)Cc2ccc(S(=O)(=O)N3CCOCC3)s2)cc1OCC returned DENV2 CPE 64.8*, Statin myotox sup 1.8, S100A4 inh HTS -3.2 and SIRT5 block -1.1.
Screening O=C(N[C@@H]1C=C[C@H](CC(=O)N2CCN(c3ccccc3)CC2)O[C@H]1CO)c1ccncc1 returned PGC1a acetyl inh -10.7, DENV2 CPE -0.8, Statin myotox sup -15.2, S100A4 inh HTS -5.3 and SIRT5 block 1.0.
For CCCC(=O)Nc1ccc2c(c1)OC[C@@H](C)N(CC1CCOCC1)C[C@@H](C)[C@H](OC)CN(C)C2=O the results were PGC1a acetyl inh 3.1, DENV2 CPE 8.2, S100A4 inh HTS 6.3 and SIRT5 block 5.2.
For Cc1ccc(S(=O)(=O)N[C@@H]2CC[C@@H](CCNC(=O)CN3CCOCC3)O[C@H]2CO)cc1 the results were PGC1a acetyl inh 5.1, DENV2 CPE 25.9*, Statin myotox sup 3.6, S100A4 inh HTS -6.2 and SIRT5 block -0.9.
For C[C@@H]1CN([C@@H](C)CO)C(=O)Cc2cc(NS(=O)(=O)c3ccc(Cl)cc3)ccc2O[C@H]1CN(C)Cc1ccc(Oc2ccccc2)cc1 the results were PGC1a acetyl inh -7.3, DENV2 CPE -0.2, Statin myotox sup 47.8, S100A4 inh HTS -32.8 and SIRT5 block 23.9*.
For O=C1c2ccccc2C(=O)N1CCC1=CCCCC1 the results were PGC1a acetyl inh -6.6 and Statin myotox sup 122.2*.
Screening O=C(C[C@H]1C=C[C@H](NC(=O)Cc2cccnc2)[C@@H](CO)O1)Nc1ccccc1 returned PGC1a acetyl inh 3.6, DENV2 CPE 1.2, Statin myotox sup -2.1, S100A4 inh HTS 41.3 and SIRT5 block 0.2.
Screening C[C@@H]1CN([C@H](C)CO)C(=O)c2cc(NC(=O)Cn3cnnn3)ccc2O[C@H]1CN(C)Cc1ccc(C(=O)Nc2ccccc2N)cc1 returned PGC1a acetyl inh -5.6, DENV2 CPE 3.6 and S100A4 inh HTS -3.9.
Screening COC(=O)C1=C(C)N(Cc2ccc(Cl)cc2)C(=S)NC1c1ccc(F)cc1 (stereo unspecified) returned DENV2 CPE 9.8, S100A4 inh HTS 1.1 and SIRT5 block -0.9.
`Cc1cnc(NC(=O)C2CC(=O)N(c3cccc(Cl)c3)C2)s1` (stereo unspecified) gave DENV2 CPE 32.7*, Statin myotox sup -143.0, S100A4 inh HTS 4.7 and SIRT5 block 0.8.
`C[C@@H]1CN([C@@H](C)CO)C(=O)c2cc(NC(=O)Nc3cccc4ccccc34)ccc2O[C@@H](C)CCCCO[C@H]1CN(C)C(=O)C1CCCCC1` gave PGC1a acetyl inh -7.5, DENV2 CPE 22.2*, S100A4 inh HTS -20.8 and SIRT5 block 1.7.
`CCCc1nccn1S(=O)(=O)c1cc(OC)ccc1OC` gave Statin myotox sup -5.8.
COc1ccccc1OCC(=O)NNC(=O)c1c(-c2ccccc2Cl)noc1C was read as PGC1a acetyl inh 15.3, DENV2 CPE 7.7, S100A4 inh HTS -0.1 and SIRT5 block -0.1.
`COc1ccccc1NC(=O)COC(=O)c1ccc([N+](=O)[O-])s1` gave DENV2 CPE 6.7, S100A4 inh HTS -3.4 and SIRT5 block 23.1*.
COc1ccc(S(=O)(=O)N2CCN(c3ccc4nnc(-c5ccccc5)n4n3)CC2)cc1 was read as PGC1a acetyl inh -9.3, DENV2 CPE -1.7, Statin myotox sup 111.0*, S100A4 inh HTS -3.8 and SIRT5 block 0.0.
Screening COc1ccc(NC(=O)N[C@H]2CC[C@@H](CCn3cc(-c4ccc(OC)cc4)nn3)O[C@@H]2CO)cc1 returned PGC1a acetyl inh -6.7, DENV2 CPE 2.9, Statin myotox sup 0.1, S100A4 inh HTS -1.6 and SIRT5 block 0.1.
O=C(C[C@@H]1C=C[C@H](NC(=O)Nc2ccc(C(F)(F)F)cc2)[C@@H](CO)O1)NCc1ccccn1 was read as PGC1a acetyl inh -3.0, DENV2 CPE 0.4, Statin myotox sup -5.8, S100A4 inh HTS 1.8 and SIRT5 block 0.1.
For Cc1ccc(S(=O)(=O)Nc2ccc3c(c2)C(=O)N(C)[C@H]2CC[C@H](CC(=O)NCCc4ccncc4)O[C@H]2CO3)cc1 the results were PGC1a acetyl inh -5.1, DENV2 CPE -0.7, Statin myotox sup 12.0, S100A4 inh HTS -0.7 and SIRT5 block -1.2.
Screening CN(C)CCN1CCN(C2CN(Cc3cn(Cc4cccc(Cl)c4)nn3)S(=O)(=O)C2)CC1 (stereo unspecified) returned DENV2 CPE -4.2, S100A4 inh HTS 61.0 and SIRT5 block 19.1*.
`C/C=C/c1cnc2c(c1)C(=O)N([C@@H](C)CO)C[C@H](C)[C@@H](CN(C)C(=O)Nc1ccc(C(F)(F)F)cc1)O2` gave PGC1a acetyl inh 4.9, DENV2 CPE -6.4, Statin myotox sup -25.9, S100A4 inh HTS -16.7 and SIRT5 block -0.5.
Screening C[C@@H]1CN([C@@H](C)CO)C(=O)c2cc(NC(=O)CCCN(C)C)ccc2O[C@@H](C)CCCCO[C@@H]1CN(C)S(=O)(=O)c1ccccc1 returned PGC1a acetyl inh -6.3, DENV2 CPE 30.9*, S100A4 inh HTS 5.3 and SIRT5 block -3.8.
`COc1ccc(Cl)cc1C(=O)Nc1ccc(CN2CCCCC2)cc1` gave PGC1a acetyl inh 22.0, DENV2 CPE 9.8, S100A4 inh HTS 2.7 and SIRT5 block 1.7.
C[C@H](CO)N1C[C@H](C)[C@H](CN(C)C(=O)Nc2ccccc2)Oc2ccc(NC(=O)CCC(F)(F)F)cc2C1=O was read as PGC1a acetyl inh 2.3, DENV2 CPE -3.1, Statin myotox sup -6.0, S100A4 inh HTS 3.3 and SIRT5 block 0.5.
`Cc1noc(C)c1NC(=O)Nc1ccc2c(c1)C(=O)N([C@H](C)CO)C[C@@H](C)[C@@H](CN(C)C(=O)NC1CCCCC1)OCCCC[C@@H](C)O2` gave PGC1a acetyl inh -8.7, DENV2 CPE -7.5, S100A4 inh HTS -12.6 and SIRT5 block 2.7.
`O=S(=O)(c1ccc(F)cc1)N1CCCCN2[C@H](CO)[C@H](c3ccc(C#CC4CCCC4)cc3)[C@@H]2C1` gave PGC1a acetyl inh -0.8, DENV2 CPE -6.5, S100A4 inh HTS 2.4 and SIRT5 block 23.2*.
